This is an account of results in publication PMC10334013 (International Journal of Tryptophan Research : IJTR, 2023).

Structures are written as SMILES.

The target in one data set is T1, human AHR (Homo sapiens, UniProt P35869).
T1 sequence (P35869 11-848): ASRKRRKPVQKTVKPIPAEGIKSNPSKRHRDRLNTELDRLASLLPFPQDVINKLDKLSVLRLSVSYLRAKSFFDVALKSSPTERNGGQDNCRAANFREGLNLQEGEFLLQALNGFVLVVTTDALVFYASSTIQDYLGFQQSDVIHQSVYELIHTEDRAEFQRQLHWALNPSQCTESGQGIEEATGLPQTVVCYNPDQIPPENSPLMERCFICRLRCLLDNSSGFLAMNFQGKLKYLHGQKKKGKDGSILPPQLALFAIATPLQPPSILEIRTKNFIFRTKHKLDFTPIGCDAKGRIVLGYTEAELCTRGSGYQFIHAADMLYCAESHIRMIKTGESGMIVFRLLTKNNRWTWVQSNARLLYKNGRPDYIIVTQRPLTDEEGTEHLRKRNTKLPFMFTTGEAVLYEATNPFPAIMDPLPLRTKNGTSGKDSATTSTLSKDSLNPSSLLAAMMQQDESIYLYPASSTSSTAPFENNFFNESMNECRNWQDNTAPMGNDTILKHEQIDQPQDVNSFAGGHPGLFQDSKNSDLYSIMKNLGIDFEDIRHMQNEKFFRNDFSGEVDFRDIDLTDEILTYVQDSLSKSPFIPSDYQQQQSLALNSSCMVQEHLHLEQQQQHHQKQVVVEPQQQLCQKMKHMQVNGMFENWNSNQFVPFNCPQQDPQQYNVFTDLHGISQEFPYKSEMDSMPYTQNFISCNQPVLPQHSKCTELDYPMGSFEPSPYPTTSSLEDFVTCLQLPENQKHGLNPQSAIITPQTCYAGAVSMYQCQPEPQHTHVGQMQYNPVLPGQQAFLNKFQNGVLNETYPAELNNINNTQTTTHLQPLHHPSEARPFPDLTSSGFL
Nature of the data set: Human AHR-dependent luciferase reporter assay. In kind it is cell-based. The following applies: HepG2 40/6 luciferase reporter, 4 hours, normalized to 10 nM TCDD and VEH.

For another data set, the system named is EREG. In kind it is cell-based, human. The following applies: FLS co-treated with 0.5 ng/mL IL1β, 24 hours; TCDD 10 nM. Put shortly:
(§1)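 Primary human fibroblast-like synoviocytes from healthy donors, kept and treated in Synoviocyte Growth Medium. […] RNA was isolated and transcripts quantified by real-time qPCR relative to ACTB, normalised to TCDD (10 nM) and vehicle. Mean ± SEM; one-way ANOVA.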

A further data set relates to IL1B. In kind it is cell-based, human. The following applies: FLS co-treated with 0.5 ng/mL IL1β, 24 hours; TCDD 10 nM. Put shortly: as §1
The subject of the next data set is mouse AHR. Briefly: Mouse AHR-dependent luciferase reporter assay. In kind it is cell-based. The following applies: Hepa 1.1 cells, 4 hours, mean concentrations measured in mouse sera. In short, it runs like this:
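Hepa 1.1 cells were grown in αMEM with 8% FBS and 1% penicillin-streptomycin, then seeded 24 h before treatment. […] Lysate luciferase was read by luminometer and compared with vehicle; one-way ANOVA.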
For orientation: Reporter assays use an easily measured gene product as a stand-in for the process of interest.

The next data set has as its system AHR target gene, CYP1A1. Briefly: CYP1A1 induction in Caco2 cells. Type of data set: cell-based, human. The following applies: 4 hours, mean serum concentrations.

Broadly, the EC25 is the concentration at which the effect reaches the 25% level. Consider `O=C(O)C(O)Cc1c[nH]c2ccccc12` (centres unmarked) [Indole-3-lactic acid, indole-3-lactic acid], for which the EC25 at human AHR was 25.9 µM.
Consider `Clc1cc2c(cc1Cl)Oc1cc(Cl)c(Cl)cc1O2` [TCDD, 2,3,7,8-tetrachlorodibenzo-p-dioxin], for which the “induction in EREG expression” value with EREG is 27 fold. For the same molecule, in the data set on IL1B, the “induction in IL1B expression” value came out at 192 fold.
In turn, `O=C(O)c1cc(=O)c2ccccc2[nH]1` [Kynurenic acid, kynurenic acid] had a concentration for an effect of 25% (EC25) at human AHR of 0.0408 µM. This lies in the double-digit nanomolar range.
As to `Nc1ccccc1C(=O)CC(N)C(=O)O` (centres unmarked) [Kynurenine, kynurenine], the “induction of luciferase activity relative to the vehicle treatment” value in the data set on mouse AHR is ~ 6 fold. The molecule further returned an EC25 at human AHR of 1.76 µM. Further, the “AHR activity (CYP1A1 transcripts by qPCR) versus vehicle” value with AHR target gene, CYP1A1 is recorded as “significantly different from the vehicle treatment”.
`O=C(O)CCc1c[nH]c2ccccc12` [Indole-3-propionic acid, indole-3-propionic acid] displayed an EC25 at human AHR of 19.2 µM.
